Assay results of several laboratories.
Lines come from different studies, so protocols differ.
BRD1 bromodomain: Bromodomain-containing protein 1, bromodomain (BRD1, Homo sapiens, UniProt O95696)
Si: Sucrase-isomaltase, intestinal (Si, Rattus norvegicus, UniProt P23739)

The remaining activity of `CC(C)(C)c1nc2c(s1)c1nc(N)ncc1c1ccc(NS(=O)(=O)c3c(F)cccc3F)c(F)c12` is reported as 69% (Eukaryotic translation initiation factor 2-alpha kinase 1 (EIF2AK1, Homo sapiens, UniProt Q9BQI3); enzyme activity, inhibitor, radiometric; 1 µM).
`NS(=O)(=O)c1ccc(Nc2nc(-c3ccc(F)cc3)c3ccccc3n2)cc1` has a remaining binding of 2% (BRD1 bromodomain; binding, competition with immobilised ligand; 1 µM).
For `O=c1c(O[C@@H]2O[C@H](CO)[C@@H](O)[C@H](O)[C@H]2O)c(-c2ccc(O)c(O)c2)oc2cc(O)cc(O)c12`, the inhibition was 54.6% (Si; enzyme activity, inhibitor; 100 µg/mL).
With `Cc1cnc(Nc2ccc(OCCN3CCCC3)cc2)nc1Nc1cccc(S(=O)(=O)NC(C)(C)C)c1` the ΔTm was 0.51 °C (BRD1 bromodomain; thermal stability, DSF; 10 µM).
`Cn1c2c(c3ccc(Cl)c(Cl)c31)C(C#N)C(C)(C)NC2=O` (stereo not drawn) has a ΔTm of 2.7 °C (Rhodopsin kinase GRK1 (GRK1, Homo sapiens, UniProt Q15835); thermal stability, DSF; 10 µM).
For `Cc1ccc(NC(=O)c2ccc(C)c(C(F)(F)F)c2)cc1C#Cc1nn(C2CCC(O)CC2)c2ncnc(N)c12` (stereo not drawn), the remaining signal was -1% (Abl2 (Mus musculus, UniProt Q4JIM5); cell-free assay; 10 µM).
`O=C(c1ccc(Cl)cc1)N(Cc1ccccc1)C1CCCCC1` has an inhibition of 28.5% (Glucocorticoid receptor (NR3C1, Homo sapiens, UniProt P04150); cell-free assay; 10 µM).
The remaining activity of `Cc1ccc(C(=O)Nc2ccc(CN3CCN(C)CC3)c(C(F)(F)F)c2)cc1C#Cc1cnc2cccnn12` is reported as 88% (Serine/threonine-protein kinase RIO2 (RIOK2, Homo sapiens, UniProt Q9BVS4); enzyme activity, inhibitor; 23.5 nM).
`C=C(C)[C@@H]1CCC(C)=C[C@H]1c1c(O)cc(CCCCC)cc1O` has a remaining activity of 131% (Polyunsaturated fatty acid lipoxygenase ALOX12 (ALOX12, Homo sapiens, UniProt P18054); enzyme activity in cells, inhibitor; PMNL; 10 µM).
`O=c1c(O[C@@H]2O[C@@H](CO)[C@H](O)[C@H]2O)c(-c2ccc(O)c(O)c2)oc2cc(O)cc(O)c12` gave an inhibition of 52.4% (Si; enzyme activity, inhibitor; 100 µg/mL).
`CCOCc1nc(O)c(-c2nnc(Cc3ccc(Cl)cn3)o2)c(O)c1-c1c(OC)cccc1OC` gave a koff of 0.00075 s⁻¹ (Apelin receptor (APLNR, Homo sapiens, UniProt P35414); binding, radioligand).
`Nc1ncnc2occ(-c3ccc(NC(=O)Nc4cc(C(F)(F)F)ccc4F)cc3)c12` has a remaining signal of 73% (Phosphatidylinositol 3-kinase catalytic subunit type 3 (PIK3C3, Homo sapiens, UniProt Q8NEB9); cell-free assay; 20 µM).
For `O=C(Nc1cccc(-c2ccn[nH]2)c1)c1cccc2cn[nH]c12`, the ΔTm was 3.4 °C (pqsE (Pseudomonas aeruginosa, UniProt P20581); thermal stability, DSF; 100 µM).
With `O=C(c1ccc(F)cc1)N(Cc1ccccc1)C1CCCCC1` the inhibition was 2% (5-hydroxytryptamine receptor 1A (HTR1A, Homo sapiens, UniProt P08908); ligand displacement, radioligand; 10 µM).
For `O=C1OC[C@H]2OC(=O)c3cc(O)c(O)c(O)c3-c3c(O)c(O)c(O)c4c3C(=O)O[C@H]([C@H]3OC(=O)c5c-4c(O)c(O)c(O)c5[C@H]3O)[C@@H]2OC(=O)c2cc(O)c(O)c(O)c2-c2c1cc(O)c(O)c2O`, the inhibition was 48.3% (Si; enzyme activity, inhibitor; 100 µg/mL).
